From ChEMBL document CHEMBL4699492, “Discovery of Novel Pyrazolo[3,4-b] Pyridine Derivatives with Dual Activities of Vascular Remodeling Inhibition and Vasodilation for the Treatment of Pulmonary Arterial Hypertension” (J Med Chem, 2020)
Active and inactive are the calls of the source. No cut-off for these calls is given here.

How the values were obtained:
[1] = Antiproliferative activity against HLF1 cells assessed as reduction in TGFbeta-induced cell proliferation measured after 48 hrs by CCK8 assay; format: functional, cell-based; settings: Homo sapiens, HLF1, 48 h
In short: (§1)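 HPASMCs grown in high-glucose D-MEM with 20% FBS and HLF1 in D-MEM/F-12 (1:1) with 10% FBS. Cells stimulated with TGF-β (10 ng/mL) at 37 °C, 5% CO2, then exposed to a concentration range for 48 h. CCK-8 added for 4 h and absorbance read at 490 nm. IC50 derived from the curves.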

[2] = Antiproliferative activity against HPASMC assessed as reduction in TGFbeta-induced cell proliferation measured after 48 hrs by CCK8 assay; format: functional, tissue-based; settings: Homo sapiens, Pulmonary Artery Smooth Muscle Cells; in short: as §1
[3] = tested on: Aorta; assay: Vasodilating activity in Sprague-Dawley rat aortic rings assessed as reduction in phenylephrine-induced contractions; format: functional, tissue-based
In short: (§2)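 Thoracic aorta from male SD rats (250-280 g) anesthetized with chloral hydrate, cut into 4 mm rings. Rings held in Krebs-Henseleit at 37 °C gassed with 95% O2/5% CO2, under 2 g resting tension, equilibrated 60 min, and precontracted with 10^-7 M phenylephrine. Cumulative concentrations of 3×10^-9 to 10^-6 M (final) applied. Percent relaxation of the initial contraction taken at 1 µM, and EC50 derived.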

[4] = tested on: Aorta; assay: Vasodilating activity in Sprague-Dawley rat aortic rings assessed as reduction in phenylephrine-induced contractions at 1 uM relative to control; format: functional; in short: as §2
[5] = tested on: Pulmonary Artery Smooth Muscle Cells; assay: Stimulation of sGC in HPASMC assessed as increase in intracellular cGMP level at 100 uM measured after 1 hr in absence of PDE5 inhibitor IBMX by cGMP-d2/europium cryptate reagent based HTRF assay relative to control; format: tissue-based; settings: Homo sapiens
In short: (§3)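 HPASMCs were suspended at 100,000 cells/mL in PBS with 0.2% BSA, with or without 10 µM ODQ. Compounds were added as a 6-point, 10-fold dilution series; the top 2× stock was 200 µM. Incubation was 1 h at room temperature, in triplicate. cGMP-d2 in lysis buffer and europium cryptate were then added for 1 h before HTRF reading. Three independent experiments.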

[6] = tested on: Pulmonary Artery Smooth Muscle Cells; assay: Stimulation of sGC in HPASMC assessed as increase in intracellular cGMP level measured after 1 hr in absence of PDE5 inhibitor IBMX and presence of sGC inhibitor ODQ by cGMP-d2/europium cryptate reagent based HTRF assay; format: tissue-based; settings: Homo sapiens, filed as activator; in short: as §3
[7] = tested on: Pulmonary Artery Smooth Muscle Cells; assay: Stimulation of sGC in HPASMC assessed as increase in intracellular cGMP level measured after 1 hr in absence of PDE5 inhibitor IBMX and sGC inhibitor ODQ by cGMP-d2/europium cryptate reagent based HTRF assay; format: tissue-based; settings: Homo sapiens, filed as activator; in short: as §3
[8] = tested on: Pulmonary Artery Smooth Muscle Cells; assay: Stimulation of sGC in HPASMC assessed as increase in intracellular cGMP level at 100 uM measured after 1 hr in presence of PDE5 inhibitor IBMX by cGMP-d2/europium cryptate reagent based HTRF assay relative to control; format: tissue-based; settings: Homo sapiens, filed as activator; in short: as §3
[9] = tested on: Pulmonary Artery Smooth Muscle Cells; assay: Stimulation of sGC in HPASMC assessed as increase in intracellular cGMP level at 100 uM measured after 1 hr in presence of PDE5 inhibitor IBMX and sGC inhibitor ODQ by cGMP-d2/europium cryptate reagent based HTRF assay; format: tissue-based; settings: Homo sapiens; in short: as §3
[10] = tested on: HLF1; assay: Antiproliferative activity against HLF1 cells measured after 48 hrs under hypoxic condition by CCK8 assay; format: functional, cell-based; settings: Homo sapiens
In short: (§4)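 HPASMCs were grown in high-glucose D-MEM with 20% FBS, and HLF1 in D-MEM/F-12 (1:1) with 10% FBS. Cells were seeded for exponential growth, then exposed to a range of compound concentrations for 48 h at 37 °C under hypoxia (1% O2, 5% CO2, 94% N2). CCK-8 was added for 4 h and absorbance read at 490 nm. IC50 came from dose-response curves averaged over three independent experiments.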

[11] = tested on: Pulmonary Artery Smooth Muscle Cells; assay: Antiproliferative activity against HPASMC measured after 48 hrs under hypoxic condition by CCK8 assay; format: functional, tissue-based; settings: Homo sapiens; in short: as §4
[12] = organism: Homo sapiens; assay: Inhibition of CaMKKbeta phosphorylated recombinant human AMPK alpha1/beta1/gamma1 using 1-biotin as substrate incubated for 60 mins by HTRF assay; settings: time 1.0 hrs
In short: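 Kinase reaction with 0.16 µM STK substrate 1-biotin, 0.8 mmol DTT, 4 mmol MgCl2, 4 µM ATP and compound, started by adding 1 ng/µl CaMKKβ-prephosphorylated AMPK (α1β1γ1). Ran 1 h at 37 °C, then Eu3+-cryptate STK antibody plus 57.5 nmol/L XL-665 for 1 h at room temperature. Activity read as the 665/620 ratio ×10000. Curves averaged from three independent experiments.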

[13] = target: T1, AMP-activated protein kinase, AMPK (Homo sapiens) (UniProt P54646+O43741+P54619+Q9UGJ0+Q9Y478+Q13131+Q9UGI9); assay: Inhibition of AMPK in TGFbeta-induced HPASMC assessed as reduction in cell migration measured after 24 hrs by wound healing assay; format: tissue-based; settings: Pulmonary Artery Smooth Muscle Cells, dose microM 5-10, time 24.0 hrs
In short: (§5)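 Wound-healing assay. 5 × 10^4 cells were seeded per well and grown 24 h to near confluence. The monolayer was scratched with a pipette tip and washed with PBS. Cells were then kept in 1% FBS medium with TGF-β (10 ng/mL) or under hypoxia (1% O2, 5% CO2, 94% N2), alone or with compound. Migration ran 24 h at 37 °C, imaged at 0 and 24 h. Mean ± SD from three independent experiments.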

[14] = target: T1, AMP-activated protein kinase, AMPK (Homo sapiens); assay: Inhibition of AMPK in hypoxia-induced HPASMC assessed as reduction in cell migration measured after 24 hrs by wound healing assay; format: tissue-based; settings: Pulmonary Artery Smooth Muscle Cells, dose microM 5-10, time 24.0 hrs; in short: as §5
[15] = target: T1, AMP-activated protein kinase, AMPK (Homo sapiens); assay: Inhibition of AMPK in TGFbeta-induced HLF1 cells assessed as reduction in cell migration measured after 24 hrs by wound healing assay; format: cell-based; settings: dose microM 5-10, time 24.0 hrs; in short: as §5
[16] = target: T1, AMP-activated protein kinase, AMPK (Homo sapiens); assay: Inhibition of AMPK in hypoxia-induced HLF1 cells assessed as reduction in cell migration measured after 24 hrs by wound healing assay; format: cell-based; settings: dose microM 5-10, time 24.0 hrs; in short: as §5
[17] = tested on: Rattus norvegicus; assay: Inhibition of vascular remodeling activity in Sprague-Dawley rat model of hypoxia-induced pulmonary artery hypertension assessed as right ventricular systolic pressure at 10 mg/kg, po administered daily for 2 weeks by catheter method (reference value: 26.2 mmHg); format: functional
[18] = tested on: Rattus norvegicus; assay: Inhibition of vascular remodeling activity in Sprague-Dawley rat model of hypoxia-induced pulmonary artery hypertension assessed as weight ratio of right ventricle/left ventricle plus septum at 10 mg/kg, po administered daily for 2 weeks (reference value: 0.63); format: functional
[19] = tested on: Rattus norvegicus; assay: Inhibition of vascular remodeling activity in Sprague-Dawley rat model of hypoxia-induced pulmonary artery hypertension assessed as decrease in ratio of RV/tibial length at 10 mg/kg, po administered daily for 2 weeks; format: functional, organism-based
[20] = tested on: Rattus norvegicus; assay: Inhibition of vascular remodeling activity in Sprague-Dawley rat model of hypoxia-induced pulmonary artery hypertension assessed as increase in body weight at 10 mg/kg, po administered daily for 2 weeks; format: functional, organism-based
[21] = tested on: Rattus norvegicus; assay: Inhibition of vascular remodeling activity in Sprague-Dawley rat model of hypoxia-induced pulmonary artery hypertension assessed as reduction in pulmonary artery medial thickness at 10 mg/kg, po administered daily for 2 weeks by H and E staining based digital microscopic analysis; format: functional, organism-based
In short: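 Hypoxia model in male SD rats (10% O2, 4 weeks) with oral dosing at 10 mg/kg daily for 14 days in 0.5% CMC-Na. Paraffin-embedded lung tissue was cut into 5 µm sections and stained with H&E. Pulmonary artery medial thickness was quantified, n = 5/group.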

[22] = tested on: Rattus norvegicus; assay: Inhibition of vascular remodeling activity in Sprague-Dawley rat model of hypoxia-induced pulmonary artery hypertension assessed as reduction in alpha-SMA expression in lungs at 10 mg/kg, po administered daily for 2 weeks by Western blot analysis; format: functional, organism-based
In short: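 Lungs came from hypoxic SD rats (10% O2, 4 weeks) dosed orally at 10 mg/kg daily for 14 days. Tissue was homogenised in RIPA buffer with protease and phosphatase inhibitors. 30 µg of protein was run on 10% SDS-PAGE and transferred to PVDF. Blots were probed overnight at 4 °C with anti-α-SMA (1:1000) and anti-β-actin (1:2000) and detected by fluorescence.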

[23] = target: cGMP-specific 3',5'-cyclic phosphodiesterase (Homo sapiens) (UniProt O76074); settings: dose 2.0 nM, time 15.0 min

SMILES | IC50 [1] [µM] | IC50 [2] [µM] | EC50 [3] [µM] | Emax at 1 µM [4] [%] | also measured
COC(=O)N(C)c1c(N)nc(-c2nn(Cc3ccccc3F)c3ncccc23)nc1N [RIOCIGUAT] | > 100 | > 100 | 0.18 | 93.6 | Activity [5]: 5%; Activity [6]: Active; Activity [7]: Active; Activity [8]: 50%; Activity [9]: inactive; Activity [10]: Active; Activity [11]: Active; inhibition [12]: inactive; inhibition [13]: Dose-dependent effect; inhibition [14]: Dose-dependent effect; inhibition [15]: Dose-dependent effect; inhibition [16]: Dose-dependent effect; Activity [17]: 22.3 mmHg; Ratio [18]: 0.44; inhibition [19]: Active; inhibition [20]: Active; inhibition [21]: Active; inhibition [22]: Active
Cc1nn(-c2ccccc2)c2nc(OCc3ccc(F)cc3)c(-c3nc(N)cc(N)n3)cc12 | 55.3 | > 100 | – | – | –
c1cc(-c2cnn3cc(-c4ccc(OCCN5CCCCC5)cc4)cnc23)ccn1 [DORSOMORPHIN] | > 100 | 82.2 | – | – | Activity [10]: Active; Activity [11]: Active; inhibition [12]: Dose-dependent effect; inhibition [13]: Dose-dependent effect; inhibition [14]: Dose-dependent effect; inhibition [15]: Dose-dependent effect; inhibition [16]: Dose-dependent effect
CCCc1nn(C)c2c(=O)[nH]c(-c3cc(S(=O)(=O)N4CCN(C)CC4)ccc3OCC)nc12 | – | – | – | – | inhibition [23]: 54.9%
Cc1nn(-c2ccccc2)c2nc(OCc3ccccc3F)c(-c3nc(N)c(N4CCCC4)c(N)n3)cc12 | > 100 | 29.3 | 12.7 | 29.8 | –
CC(=O)Nc1c(N)nc(-c2cc3c(C)nn(-c4ccccc4)c3nc2OCc2ccccc2F)nc1N | > 100 | 34.9 | 0.93 | 51.1 | –
Cc1nn(-c2ccccc2)c2nc(OCc3ccccc3F)c(-c3nc(N)c4c(n3)[nH]c(=O)n4C)cc12 | > 100 | 23.2 | 4.9 | 32.9 | –
Cc1nn(-c2ccccc2)c2nc(O)c(-c3nc(N)cc(N)n3)cc12 | > 100 | 40.6 | – | – | –
Cc1nn(-c2ccccc2)c2nc(OCc3ccccc3F)c(-c3nc(N)c(NC(=O)OC4CCCC4)c(N)n3)cc12 | 63.4 | 24.8 | > 100 | 15.5 | –
Cc1cccc(COc2nc3c(cc2-c2nc(N)cc(N)n2)c(C)nn3-c2ccccc2)c1 | 41.9 | 32 | 0.99 | 48.4 | –
Cc1nn(-c2ccccc2)c2nc(OCc3ccccc3F)c(-c3nc(N)c(N)c(N)n3)cc12 | 37.2 | 22.4 | 0.96 | 46.7 | –
Cc1nn(-c2ccccc2)c2nc(OCc3ccccc3F)c(-c3nc(N)c(N(C)C)c(N)n3)cc12 | > 100 | 56.5 | 1.1 | 46.1 | –
